Results: ChEMBL document CHEMBL4359883, “4(1H)-quinolone derivatives overcome acquired resistance to anti-microtubule agents by targeting the colchicine site of β-tubulin” (Eur J Med Chem, 2019)
pIC50, pKd: −log10 of the molar value. Calls of active or inactive are those of the source. The calls are words filed in the database; no cut-off is given here.

Legend:
NCI-H1975 = assay: Antiproliferative activity against human NCI-H1975 cells assessed as reduction in cell viability after 72 hrs by MTS assay; type: functional, cell-based; conditions: NCI-H1975, 72 h
In short: (§1)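 Cells plated at 2000/well, cultured overnight, then exposed to a range of compound concentrations for 72 h. MTS reagent added for 1–4 h at 37 °C and absorbance read at 490 nm. Cultured in RPMI 1640 or DMEM with 10% heat-inactivated FBS under 5% CO2. Data are the mean of three determinations.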

Tubulin (Sus scrofa) = Tubulin (Sus scrofa) (UniProt P02554+P02550); assay: Inhibition of porcine tubulin at 5 uM in presence of GTP measured every minute for 1 hr by microplate reader analysis; type: protein assay
Tubulin (Homo sapiens) [1] = target: T1, Tubulin (Homo sapiens) (UniProt P68371+Q9H4B7+P0DPH7+P68366+Q13509+Q71U36+P04350+Q3ZCM7+P07437+P68363+Q9BQE3+Q6PEY2+Q13885+Q9BVA1+Q9BUF5); assay: Binding affinity to tubulin (unknown origin) assessed as reduction in Beta-colfragment production at 100 uM after 30 mins by coomassie brilliant blue staining based trypsin proteolysis assay; type: protein-complex assay
In short: (§2)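 Tubulin (1 mg/mL) preincubated with 100 µM compound for 30 min at 30 °C in 0.1 M MES, 1 mM MgCl2, 1 mM EGTA, pH 6.9. Trypsin added at 25 µg/mL (1:40 w/w) for 10 min on ice. Fragments resolved on 15% SDS-PAGE, stained with Coomassie and quantified by densitometry.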

KB = assay: Antiproliferative activity against human KB cells assessed as reduction in cell viability after 72 hrs by MTS assay; type: functional, cell-based; in short: as §1
[2] = Antiproliferative activity against human CCRF-CEM/VBL cells assessed as reduction in cell viability after 72 hrs by MTS assay; type: functional, cell-based; in short: as §1
[3] = Selectivity index, ratio of IC50 for human KB/VCR cells to IC50 for human KB cells; type: functional
Tubulin (Homo sapiens) [4] = target: T1, Tubulin (Homo sapiens); assay: Binding affinity to tubulin (unknown origin) assessed as reduction in alpha-C fragment production at 100 uM after 30 mins by coomassie brilliant blue staining based trypsin proteolysis assay; type: protein-complex assay; in short: as §2
CCRF-CEM = assay: Antiproliferative activity against human CCRF-CEM cells assessed as reduction in cell viability after 72 hrs by MTS assay; type: functional, cell-based; in short: as §1
[5] = Selectivity index, ratio of IC50 for human KBtax cells to IC50 for human KB cells; type: functional
Tubulin (Homo sapiens) [6] = target: T1, Tubulin (Homo sapiens); assay: Binding affinity to tubulin (unknown origin) assessed as reduction in alpha-N fragment production at 100 uM after 30 mins by coomassie brilliant blue staining based trypsin proteolysis assay; type: protein-complex assay; in short: as §2
[7] = Antiproliferative activity against human KBtax cells assessed as reduction in cell viability after 72 hrs by MTS assay; type: functional, cell-based; in short: as §1
[8] = Selectivity index, ratio of IC50 for human CCRF-CEM/VBL cells to IC50 for human CCRF-CEM cells; type: functional
[9] = Antiproliferative activity against human KB/VCR cells assessed as reduction in cell viability after 72 hrs by MTS assay; type: functional, cell-based; in short: as §1
[10] = Induction of apoptosis in human NHFB cells assessed as cytochrome c release at 40 to 80 nM after 24 hrs by immunoblotting analysis; type: cell-based; conditions: 0.08 µM
[11] = Toxicity in Balb/c mouse xenografted with human NCI-H1975 cells assessed as serum BUN level at 4 mg/kg, ip administered 3 times per week for 25 days (reference value: 18.5 +/- 1.6 mg/dl); type: organism-based; conditions: in vivo, 600 h
[12] = Toxicity in Balb/c mouse xenografted with human NCI-H1975 cells assessed as effect on body mass at 4 to 8 mg/kg, ip administered 3 times per week for 25 days; type: organism-based; conditions: in vivo, 600 h
In short: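 H1975 cells (2 × 10^6) injected subcutaneously into right flank of 6-week-old BALB/c nude mice; established tumors treated intraperitoneally with 4 or 8 mg/kg compound in DMSO, or DMSO, three times a week for 25 days (n = 6 per group). Body mass recorded before each injection.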

[13] = Toxicity in Balb/c mouse xenografted with human NCI-H1975 cells assessed as serum creatinine level at 4 mg/kg, ip administered 3 times per week for 25 days (reference value: 0.14 +/- 0.02 mg/dl); type: organism-based; conditions: in vivo, 600 h
[14] = Toxicity in Balb/c mouse xenografted with human NCI-H1975 cells assessed as serum AST level at 8 mg/kg, ip administered 3 times per week for 25 days (reference value: 122 +/- 14.5 IU/L); type: organism-based; conditions: in vivo, 600 h
[15] = Toxicity in Balb/c mouse xenografted with human NCI-H1975 cells assessed as serum ALT level at 4 mg/kg, ip administered 3 times per week for 25 days (reference value: 36.6 +/- 5.9 IU/L); type: organism-based; conditions: in vivo, 600 h
[16] = Toxicity in Balb/c mouse xenografted with human NCI-H1975 cells assessed as serum BUN level at 8 mg/kg, ip administered 3 times per week for 25 days (reference value: 18.5 +/- 1.6 mg/dl); type: organism-based; conditions: in vivo, 600 h
[17] = Cell cycle arrest in human NHFB cells assessed as effect on cell population at sub-G1 phase at 40 to 80 nM after 24 hrs by propidium iodide-staining based flow cytometry; type: ADME; conditions: 0.08 µM
In short: (§3)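 Cells treated for 24 h, then trypsinized and fixed overnight in ice-cold 70% ethanol. Stained for 30 min with propidium iodide (10 µg/mL) plus RNase (20 µg/mL), and DNA content measured by flow cytometry. Mean ± SD.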

[18] = Induction of apoptosis in human NHFB cells assessed as cleaved caspase 3 expression at 40 nM after 24 to 72 hrs by immunoblotting analysis; type: cell-based; conditions: 0.04 µM
[19] = Toxicity in Balb/c mouse xenografted with human NCI-H1975 cells assessed as serum creatinine level at 8 mg/kg, ip administered 3 times per week for 25 days (reference value: 0.14 +/- 0.02 mg/dl); type: organism-based; conditions: in vivo, 600 h
[20] = Cell cycle arrest in human NHFB cells assessed as effect on cell population at G2/M phase at 40 to 80 nM after 24 hrs by propidium iodide-staining based flow cytometry; type: ADME; conditions: 0.08 µM; in short: as §3
[21] = Toxicity in Balb/c mouse xenografted with human NCI-H1975 cells assessed as serum AST level at 4 mg/kg, ip administered 3 times per week for 25 days (reference value: 122 +/- 14.5 IU/L); type: organism-based; conditions: in vivo, 600 h
[22] = Toxicity in Balb/c mouse xenografted with human NCI-H1975 cells assessed as serum ALT level at 8 mg/kg, ip administered 3 times per week for 25 days (reference value: 36.6 +/- 5.9 IU/L); type: organism-based; conditions: in vivo, 600 h
[23] = Induction of apoptosis in human NHFB cells assessed as PARP cleavage at 40 nM after 24 to 72 hrs by immunoblotting analysis; type: cell-based; conditions: 0.04 µM
Tubulin = assay: Binding affinity to tubulin (unknown origin) assessed as dissociation constant by SPR analysis; type: protein-complex assay, Homo sapiens
In short: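 Biotin-tubulin (50 µg/mL) captured on a streptavidin chip to about 3,000 RU, with remaining sites blocked by biocytin and a free flow cell as reference. Compound injected at different concentrations in HBS-EP+ (pH 7.4) at 25 °C. KD obtained from steady-state fitting.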

[24] = target: T2, Tubulin alpha (Homo sapiens) (UniProt P0DPH7+P68366+Q71U36+P68363+Q9BQE3+Q6PEY2+A6NHL2+Q9NY65); assay: Induction of microtubule depolymerization in human CL1-0 cells assessed as increase in alpha tubulin soluble form by immunoblot analysis; type: cell-based
In short: (§4)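 Lysate spun at 16,000 rpm for 15 min at room temperature. Soluble (monomer) and particulate (polymer) fractions immunoblotted for α-tubulin.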

[25] = target: T2, Tubulin alpha (Homo sapiens); assay: Induction of microtubule depolymerization in human NCI-H1975 cells assessed as increase in alpha tubulin soluble form by immunoblot analysis; type: cell-based; in short: as §4
Tubulin (Homo sapiens) [26] = target: T1, Tubulin (Homo sapiens); assay: Binding affinity to tubulin (unknown origin) assessed as increase in Beta-col fragment production at 100 uM after 30 mins by coomassie brilliant blue staining based trypsin proteolysis assay; type: protein-complex assay; in short: as §2
[27] = Toxicity in Balb/c mouse xenografted with human KBtax cells assessed as serum BUN level at 15 mg/kg, ip administered 3 times per week and measured after 21 days (reference value: 17.8 +/-1.1 mg/dl); type: organism-based; conditions: in vivo, 504 h
[28] = Antitumour activity against human KBtax cells xenografted in Balb/c mouse assessed as reduction in tumour size at 15 mg/kg, ip administered 3 times per week and measured after 21 days (reference value: 1109 +/- 128.3 mm3); type: functional
[29] = Toxicity in Balb/c mouse xenografted with human KBtax cells assessed as serum creatinine level at 15 mg/kg, ip administered 3 times per week and measured after 21 days (reference value: 0.22 +/- 0.02 mg/dl); type: organism-based; conditions: in vivo, 504 h
[30] = Toxicity in Balb/c mouse xenografted with human KBtax cells assessed as serum AST level at 15 mg/kg, ip administered 3 times per week and measured after 21 days (reference value: 94.2 +/- 12.5 IU/L); type: organism-based; conditions: in vivo, 504 h

Sequence of Tubulin (Sus scrofa) (P02550 whole entry, looked up, the tested form may be a part): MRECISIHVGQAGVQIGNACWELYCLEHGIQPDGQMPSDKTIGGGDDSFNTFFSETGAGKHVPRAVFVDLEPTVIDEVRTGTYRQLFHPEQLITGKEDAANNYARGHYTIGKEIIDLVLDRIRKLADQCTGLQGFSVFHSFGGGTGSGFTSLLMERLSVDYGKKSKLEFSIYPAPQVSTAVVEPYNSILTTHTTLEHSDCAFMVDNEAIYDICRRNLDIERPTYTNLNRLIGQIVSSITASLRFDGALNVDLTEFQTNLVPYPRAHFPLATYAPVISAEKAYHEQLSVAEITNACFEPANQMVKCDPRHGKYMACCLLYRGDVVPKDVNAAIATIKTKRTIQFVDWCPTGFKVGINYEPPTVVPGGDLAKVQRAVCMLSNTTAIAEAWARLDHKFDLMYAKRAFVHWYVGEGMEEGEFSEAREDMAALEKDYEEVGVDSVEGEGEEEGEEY
Sequence of Tubulin (Sus scrofa) (P02554 whole entry, looked up, the tested form may be a part): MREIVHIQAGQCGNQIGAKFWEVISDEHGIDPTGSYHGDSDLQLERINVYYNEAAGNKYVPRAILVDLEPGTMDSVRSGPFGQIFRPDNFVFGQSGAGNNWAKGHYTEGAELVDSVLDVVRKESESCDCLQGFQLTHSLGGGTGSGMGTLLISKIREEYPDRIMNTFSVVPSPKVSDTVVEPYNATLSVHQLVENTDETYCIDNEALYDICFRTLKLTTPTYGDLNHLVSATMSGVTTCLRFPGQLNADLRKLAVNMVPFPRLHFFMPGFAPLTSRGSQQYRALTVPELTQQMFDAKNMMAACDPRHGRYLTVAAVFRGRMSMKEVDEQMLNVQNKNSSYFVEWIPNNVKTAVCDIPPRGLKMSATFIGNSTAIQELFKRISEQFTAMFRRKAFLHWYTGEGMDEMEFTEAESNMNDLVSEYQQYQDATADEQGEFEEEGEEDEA

Structure (SMILES): CCOC(=O)c1ccc2[nH]c(-c3ccc(F)cc3)cc(=O)c2c1
- pIC50 (NCI-H1975): 5.68

Structure (SMILES): CC(C)OC(=O)c1ccc2[nH]c(-c3ccccc3)cc(=O)c2c1
- pIC50 (NCI-H1975): 7.32

Structure (SMILES): CC[C@]1(O)C[C@H]2CN(CCc3c([nH]c4ccccc34)[C@@](C(=O)OC)(c3cc4c(cc3OC)N(C=O)[C@H]3[C@@](O)(C(=O)OC)[C@H](OC(C)=O)[C@]5(CC)C=CCN6CC[C@]43[C@@H]65)C2)C1 [VINCRISTINE]
- tubulin inhibition call (active/not active) (Tubulin (Sus scrofa)): Active
- Activity (Tubulin (Homo sapiens) [1]): Active
- pIC50 (KB): 8.30
- pIC50 [2]: 5.88
- Ratio IC50 [3]: 163
- Activity (Tubulin (Homo sapiens) [4]): Active
- pIC50 (CCRF-CEM): 8.52
- Ratio IC50 [5]: 9.8
- Activity (Tubulin (Homo sapiens) [6]): Active
- pIC50 [7]: 7.31
- Ratio IC50 [8]: 440
- pIC50 [9]: 6.09

Structure (SMILES): C/C(=C\c1csc(C)n1)[C@@H]1C[C@@H]2O[C@]2(C)CCC[C@H](C)[C@H](O)[C@@H](C)C(=O)C(C)(C)[C@@H](O)CC(=O)N1 [IXABEPILONE]
- pIC50 (KB): 8.10
- pIC50 [2]: 6.82
- Ratio IC50 [3]: 24
- pIC50 (CCRF-CEM): 8.52
- Ratio IC50 [5]: 4.3
- pIC50 [7]: 7.46
- Ratio IC50 [8]: 50
- pIC50 [9]: 6.71

Structure (SMILES): O=C(O)c1ccc2[nH]c(-c3ccccc3)cc(=O)c2c1
- pIC50 (NCI-H1975): < 5.30

Structure (SMILES): COC(=O)c1ccc2[nH]c(-c3ccccc3)cc(=O)c2c1
- pIC50 (NCI-H1975): 6.68

Structure (SMILES): CCOC(=O)c1ccc2[nH]c(-c3cccc(OC)c3)cc(=O)c2c1
- pIC50 (NCI-H1975): 7.36

Structure (SMILES): CCNC(=O)c1ccc2[nH]c(-c3ccccc3)cc(=O)c2c1
- pIC50 (NCI-H1975): 5.43

Structure (SMILES): CCOCc1ccc2[nH]c(-c3ccccc3)cc(=O)c2c1
- pIC50 (NCI-H1975): 6.09

Structure (SMILES): CCOC(=O)c1ccc2[nH]c(-c3ccccc3)cc(=O)c2c1
- Activity [10]: Non-Toxic
- Activity [11]: 23.2 mg/dL
- Activity [12]: Non-Toxic
- Activity [13]: 0.26 mg/dL
- Activity [14]: 170.8 IU/L
- Activity [15]: 40.8 IU/L
- Activity [16]: 20.9 mg/dL
- Activity [17]: Non-Toxic
- Activity [18]: Non-Toxic
- Activity [19]: 0.17 mg/dL
- Activity [20]: Non-Toxic
- Activity [21]: 138.7 IU/L
- Activity [22]: 54.2 IU/L
- Activity [23]: Non-Toxic
- pKd (Tubulin): 4.86

Structure (SMILES): CCOC(=O)c1ccc2[nH]c(-c3ccc(OC)cc3)cc(=O)c2c1
- pIC50 (NCI-H1975): 5.66

Structure (SMILES): CCOC(=O)c1ccc2[nH]c(-c3cccc(C(F)(F)F)c3)cc(=O)c2c1
- pIC50 (NCI-H1975): 6.11

Structure (SMILES): CCOC(=O)c1ccc2[nH]c(-c3ccc(O)cc3)cc(=O)c2c1
- pIC50 (NCI-H1975): 6.32

Structure (SMILES): CCOC(=O)c1ccc2[nH]c(-c3ccc(Br)cc3)cc(=O)c2c1
- pIC50 (NCI-H1975): 5.35

Structure (SMILES): COC(=O)Nc1nc2cc(C(=O)c3cccs3)ccc2[nH]1
- Activity [24]: Active
- tubulin inhibition call (active/not active) (Tubulin (Sus scrofa)): Active
- Activity [25]: Active
- Activity (Tubulin (Homo sapiens) [26]): Active

Structure (SMILES): CCOC(=O)c1ccc2[nH]c(-c3cccc(O)c3)cc(=O)c2c1
- pIC50 (NCI-H1975): 5.71

Structure (SMILES): CC(=O)O[C@H]1C(=O)[C@@]2(C)[C@H]([C@H](OC(=O)c3ccccc3)[C@]3(O)C[C@H](OC(=O)[C@H](O)[C@@H](NC(=O)c4ccccc4)c4ccccc4)C(C)=C1C3(C)C)[C@]1(OC(C)=O)CO[C@@H]1C[C@@H]2O [PACLITAXEL]
- Activity [24]: inactive
- tubulin inhibition call (active/not active) (Tubulin (Sus scrofa)): inactive
- pIC50 [2]: 6.07
- Activity [27]: 19 mg/dL
- Activity [25]: inactive
- Activity [28]: 868.7 mm3
- pIC50 (CCRF-CEM): 8.40
- Activity [29]: 0.16 mg/dL
- pIC50 [7]: 7.00
- Activity [30]: 102.8 IU/L
- pIC50 [9]: 6.15
